This is an account of results in ChEMBL document CHEMBL2417395, “Synthesis and biological evaluation of novobiocin analogues as potential heat shock protein 90 inhibitors” (Bioorg Med Chem, 2013).

The source made the active and inactive calls. The calls are words filed in the database; no cut-off is given here.

In assay [1] the test system is SK-BR-3. Kind of assay: Cell cycle arrest in human SKBR3 cells assessed as accumulation at S phase at 25 uM after 48 hrs by flow cytometric analysis (reference value: 19 +/- 6%). It is filed as functional. For orientation: A flow cytometer gives signals particle by particle.
Assay [2] relates to SK-BR-3. Kind of assay: Cell cycle arrest in human SKBR3 cells assessed as accumulation at subG1 phase at 25 uM after 48 hrs by flow cytometric analysis (reference value: 7 +/- 1%). It is filed as functional.
The test system of assay [3] is SK-BR-3. Briefly: Cell cycle arrest in human SKBR3 cells assessed as accumulation at subG1 phase at 12.5 uM after 48 hrs by flow cytometric analysis (reference value: 7 +/- 1%). It is filed as functional.
Assay [4] concerns SK-BR-3. Kind of assay: Cytotoxicity against human SKBR3 cells assessed as growth inhibition at 100 uM after 18 hrs by capillary-based flow cytometric analysis. Type of assay: functional, cell-based. In outline: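 Short-term viability: SKBR3 cells exposed overnight under the same conditions as the surface-HER2 screen, then stained with a DNA-staining viability reagent; viable cell number counted by capillary flow cytometry.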

In assay [5] the target is T1, Heat shock protein HSP90 (Homo sapiens, UniProt P07900+P08238). Briefly: Inhibition of HSP90 in human MCF7 cells assessed as depletion of total HER2 protein level at 50 uM after 18 hrs by Western blot analysis relative to control. Type of assay: cell-based. Summed up: (§1)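 MCF-7 cells at 70% confluence treated 18 h; floating plus trypsinized cells pooled, lysed in NP-40 buffer (pH 7.4) with protease/phosphatase inhibitors; 20 µg protein on 7.5% SDS-PAGE, nitrocellulose, milk block; probed for HER2 (2.0 µg/mL monoclonal) or HSP72, alkaline-phosphatase secondary, NBT/BCIP development; Ponceau S loading check.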
(In general: Immunoblotting shows a protein as a band on a membrane.)

The subject of assay [6] is SK-BR-3. Kind of assay: Cell cycle arrest in human SKBR3 cells assessed as accumulation at subG1 phase after 48 hrs by flow cytometric analysis. It is filed as functional, cell-based.
The test system of assay [7] is SK-BR-3. Briefly: Cell cycle arrest in human SKBR3 cells assessed as accumulation at G0/G1 phase at 25 uM after 48 hrs by flow cytometric analysis (reference value: 54 +/- 2%). It is filed as functional.
The species entered for assay [8] is Oryctolagus cuniculus. Kind of assay: Inhibition of HSP90 in rabbit reticulocyte lysate assessed as inhibition of heat-denatured luciferase refolding after 30 mins by luminescence plate reader analysis. In outline:
(§2)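 Rabbit reticulocyte lysate with ATP regeneration (10 mM phosphocreatine, 1 mM ATP, 17.5 IU creatine kinase) preincubated with compound 20 min on ice; firefly luciferase (100 nM) heat-denatured 40 °C 8 min, diluted 10-fold into lysate; 28 °C, triplicate aliquots luminescence-read at 0, 15, 30, 60 min; mean RLU or % of DMSO.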

The species named for assay [9] is Mus musculus. Briefly: Inhibition of HSP90 in mouse 3T3-Y9-B12 cells assessed as activation of HSF1 at 0.78 to 25 uM after overnight incubation by GFP reporter gene assay relative to control. It is filed as cell-based. Summed up: (§3)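 3T3-Y9-B12 mouse fibroblasts carrying a GFP gene under a minimal heat-shock element; near-confluent monolayers given serial dilutions in triplicate wells overnight, DMSO ≤0.25% vehicle, GA 0.5 µM positive control; after PBS wash, fluorescence at 485/525 nm, normalized to DMSO.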

The target of assay [10] is T1, Heat shock protein HSP90. Briefly: Inhibition of HSP90 in human SKBR3 cells assessed as aggregation of intracellular HER2 at 25 uM after 18 hrs by DAPI staining-based immunofluorescence microscopic analysis. It is filed as cell-based. As to conditions: SK-BR-3. Summed up:
(§4)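 SKBR3 in chamber slides adhered overnight, treated 18 h, fixed 4% paraformaldehyde, permeabilized 1% Triton X-100, goat-serum block; anti-HER2 (20 µg/mL) then Alexa Fluor 488 secondary (2 µg/mL) on ice, DAPI nuclear counterstain; imaged at 160× with identical exposures. GA 0.5 µM positive control.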

Assay [11] concerns SK-BR-3. Briefly: Cell cycle arrest in human SKBR3 cells assessed as accumulation at G2/M phase at 12.5 uM after 48 hrs by flow cytometric analysis (reference value: 21 +/- 1%). It is filed as functional.
Assay [12] relates to SK-BR-3. Kind of assay: Cell cycle arrest in human SKBR3 cells assessed as accumulation at G0/G1 phase at 12.5 uM after 48 hrs by flow cytometric analysis (reference value: 54 +/- 2%). Type of assay: functional.
The target of assay [13] is T1, Heat shock protein HSP90. Briefly: Inhibition of HSP90 in human SKBR3 cells assessed as depletion of cell surface HER2 protein level at 100 uM after 18 hrs by immunofluorescence-based flow cytometric analysis relative to control. As to conditions: SK-BR-3. In outline: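 SKBR3 cells treated 18 h at 100 µM (controls: DMSO, GA 0.5 µM, NB 500 µM), trypsinized, blocked in goat serum/PBA (pH 7.6) on ice, anti-HER2 20 µg/mL 30 min then Alexa 488 secondary 2 µg/mL 20 min on ice; mean fluorescence intensity by flow cytometry, isotype antibody control.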

Assay [14] relates to SK-BR-3. Briefly: Cell cycle arrest in human SKBR3 cells assessed as accumulation at subG1 phase at 12.5 to 25 uM by flow cytometric analysis. It is filed as functional, cell-based. The following applies: TDE = time-dependent effect.
Assay [15] deals with T1, Heat shock protein HSP90. Briefly: Inhibition of HSP90 in human MCF7 cells assessed as depletion of cell surface HER2 protein level after 18 hrs by flow cytometry.
The next assay has as its system MCF7. Kind of assay: Cytotoxicity against ER-positive human MCF7 cells expressing low level of HER2 after 3 days by MTT assay. It is filed as functional, cell-based. As to conditions: MCF7, 72 h. In outline:
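MCF-7 seeded 2,000 cells/well, serial dilutions added after 24 h, 72 h exposure; MTT at 500 µg/mL final, 3 h at 37 °C, formazan dissolved in DMSO, absorbance 570 nm minus 650 nm background. Triplicates, at least two experiments; IC50 = concentration cutting viable signal by 50% of DMSO control.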

Assay [16] relates to SK-BR-3. Kind of assay: Cell cycle arrest in human SKBR3 cells assessed as accumulation at G2/M phase at 25 uM after 48 hrs by flow cytometric analysis (reference value: 21 +/- 1%). It is filed as functional.
The subject of assay [17] is SK-BR-3. Briefly: Cytotoxicity against ER-negative human SKBR3 cells expressing high level of HER2 after 3 days by MTT assay. It is filed as functional, cell-based. The following applies: SK-BR-3, 72 h. In outline: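 SKBR3 cells in RPMI 1640 with 10% FBS exposed to serial dilutions for 3 days; MTT dye-reduction read-out of relative viable cell number. IC50 taken as concentration giving 50% reduction versus DMSO-treated cells.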
A general note: Tetrazolium assays rely on reduction of a dye to a coloured formazan, in cell work by metabolically active cells.

Assay [18] relates to SK-BR-3. Briefly: Cell cycle arrest in human SKBR3 cells assessed as accumulation at S phase at 12.5 uM after 48 hrs by flow cytometric analysis (reference value: 19 +/- 6%). It is filed as functional.
Assay [19] is filed under the species Oryctolagus cuniculus. Kind of assay: Inhibition of HSP90 in rabbit reticulocyte lysate assessed as inhibition of heat-denatured luciferase refolding at 100 uM by luminescence plate reader analysis. The following applies: TDE = time-dependent effect. In outline:
as §2

The target in assay [20] is T1, Heat shock protein HSP90. Kind of assay: Inhibition of HSP90 in human MCF7 cells assessed as depletion of total HER2 protein level at 12.5 to 25 uM after 18 hrs by Western blot analysis. Type of assay: cell-based. Summed up:
as §1

Assay [21] concerns SK-BR-3. Briefly: Cell cycle arrest in human SKBR3 cells assessed as accumulation at S phase at 1000 uM after 48 hrs by flow cytometric analysis (reference value: 19 +/- 6%). Type of assay: functional.
Assay [22] concerns the target T1, Heat shock protein HSP90. Kind of assay: Inhibition of HSP90 in human SKBR3 cells assessed as aggregation of intracellular HER2 at 1000 uM after 18 hrs by DAPI staining-based immunofluorescence microscopic analysis. Type of assay: cell-based. The following applies: SK-BR-3. Summed up:
as §4

For assay [23], the system named is SK-BR-3. Briefly: Cell cycle arrest in human SKBR3 cells assessed as accumulation at G0/G1 phase at 1000 uM after 48 hrs by flow cytometric analysis (reference value: 54 +/- 2%). Type of assay: functional.
The species entered for assay [24] is Oryctolagus cuniculus. Briefly: Inhibition of HSP90 in rabbit reticulocyte lysate assessed as inhibition of heat-denatured luciferase refolding at 500 uM by luminescence plate reader analysis. As to conditions: TDE = time-dependent effect. Summed up:
as §2

Assay [25] has as its system SK-BR-3. Kind of assay: Cell cycle arrest in human SKBR3 cells assessed as accumulation at G2/M phase at 1000 uM after 48 hrs by flow cytometric analysis (reference value: 21 +/- 1%). It is filed as functional.
The test system of assay [26] is SK-BR-3. Briefly: Cell cycle arrest in human SKBR3 cells assessed as accumulation at subG1 phase at 1000 uM after 48 hrs by flow cytometric analysis (reference value: 7 +/- 1%). It is filed as functional.
The species named for assay [27] is Mus musculus. Kind of assay: Inhibition of HSP90 in mouse 3T3-Y9-B12 cells assessed as activation of HSF1 at 1000 uM after overnight incubation by GFP reporter gene assay relative to control. It is filed as cell-based. Summed up: as §3

For the compound `CO[C@@H]1[C@@H](OC(N)=O)[C@@H](O)[C@H](Oc2ccc3cc(NC(=O)c4ccc(O)c(CC=C(C)C)c4)c(=O)oc3c2C)OC1(C)C`, the Activity with SK-BR-3 [1] was 17%; in the assay on SK-BR-3 [2], 48%; in the assay on SK-BR-3 [3], 22%; with SK-BR-3 [6], “Dose-dependent effect”; with SK-BR-3 [7], 43%; with SK-BR-3 [11] it was 9%. The Activity is 62% in the assay on SK-BR-3 [12], “tde” in the assay with SK-BR-3 [14], 15% in the assay with SK-BR-3 [16] and 10% in the assay with SK-BR-3 [18]. For the same compound, the “growth inhibition (GI)” value in the assay on SK-BR-3 [4] was “Active”. In addition, the inhibition (in general, the change of the read-out against control, counted positive when it falls) was 50% at Heat shock protein HSP90 [5], “Dose-dependent effect” in the assay listed under Oryctolagus cuniculus [8], 40% at Heat shock protein HSP90 [13] and “tde” in the assay filed under Oryctolagus cuniculus [19]. The fold change (FC) in the assay filed under Mus musculus [9] was under 2. In addition, the inhibition result at Heat shock protein HSP90 [10] and at Heat shock protein HSP90 [20] was “Active” throughout. Besides, the EC50 (as a rule, the concentration that produces a half-maximal response) at Heat shock protein HSP90 [15] is 24 µM. For the same compound, the results for the IC50 in the assay with MCF7 and in the assay on SK-BR-3 [17] were 15 µM and 17 µM, respectively.

With `CO[C@@H]1[C@@H](OC(N)=O)[C@@H](O)[C@H](Oc2ccc3c(O)c(NC(=O)c4ccc(O)c(CC=C(C)C)c4)c(=O)oc3c2C)OC1(C)C` [NOVOBIOCIN], the Activity in the assay on SK-BR-3 [21] turned out to be 15%; in the assay with SK-BR-3 [23], 57%; in the assay with SK-BR-3 [25] it was 10%; in the assay on SK-BR-3 [26], 38%. Moreover, at Heat shock protein HSP90 [22], the inhibition result is “Active”. Moreover, the inhibition entry was “Dose-dependent effect” in the assay listed under Oryctolagus cuniculus [8] and “tde” in the assay listed under Oryctolagus cuniculus [24]. The inhibition entry on Heat shock protein HSP90 [13] was “inactive”. Moreover, the IC50 (usually the concentration needed to halve the response being measured) is 357 µM with MCF7 and 350 µM with SK-BR-3 [17]. Also, in the assay filed under Mus musculus [27], the fold change (FC) was 1.5.

As to `CO[C@@H]1[C@@H](OC(=O)c2ccc(C)[nH]2)[C@@H](O)[C@H](Oc2ccc3c(O)c(NC(=O)c4cc5ccccc5[nH]4)c(=O)oc3c2C)OC1(C)C`, the “growth inhibition (GI)” value with SK-BR-3 [4] is “Active”. Besides, the inhibition on Heat shock protein HSP90 [13] was 40%. In addition, the EC50 at Heat shock protein HSP90 [15] was over 50 µM.
